Experimental data from ChEMBL document CHEMBL3739416, “Discovery of a marine-derived bis-indole alkaloid fascaplysin, as a new class of potent P-glycoprotein inducer and establishment of its structure-activity relationship” (Eur J Med Chem, 2016).
Calls of active or inactive are those of the source. The calls are words filed in the database; no cut-off is given here.

Experiments:
[1] = Cytotoxicity against human LS180 cells assessed as cell viability at 10 uM after 48 hrs by MTT assay relative to control; format: cell-based; details: read-out: Activity
Summary of the method: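 LS-180 cells were seeded at 1 × 10⁴ per well, allowed 24 h, then treated with compound. MTT dye was added 4 h before the end. Formazan was dissolved in DMSO and absorbance read at 570 nm. Viability was expressed relative to the untreated control, taken as 100%.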

LS180 [2] = assay: Induction of P-glycoprotein in human LS180 cells assessed as accumulation of intracellular rhodamine-123 at 1 uM after 48 hrs by fluorescence assay relative to control; format: cell-based
Summary of the method: (§1)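 LS-180 colorectal cells, seeded at 2 × 10⁴ per well, were grown 24 h and then exposed to compound for 48 h, with 0.1% final DMSO. Rifampicin at 10 µM served as the reference inducer. Cells were held in HANKS buffer for 40 min, then loaded with Rh123 for 90 min and washed four times in cold PBS. Lysis was 1 h in 0.1% Triton X-100/0.2 N NaOH. Read-out was intracellular Rh123 per total protein, expressed as % of untreated control. Values are the mean ± SD of three experiments.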

LS180 [3] = assay: Induction of P-glycoprotein in human LS180 cells assessed as accumulation of intracellular rhodamine-123 at 5 uM after 48 hrs by fluorescence assay; format: cell-based; summary of the method: as §1
LS180 [4] = assay: Induction of P-glycoprotein in human LS180 cells assessed as accumulation of intracellular rhodamine-123 at 500 nM after 48 hrs by fluorescence assay relative to control; format: cell-based; summary of the method: as §1
[5] = Thermodynamic aqueous solubility of the compound in stimulated gastric fluid; format: ADME; details: simulated gastric fluid; read-out: Therm_solubility
LS180 [6] = assay: Induction of P-glycoprotein in human LS180 cells assessed as accumulation of intracellular rhodamine-123 at 125 nM after 48 hrs by fluorescence assay relative to control; format: cell-based; summary of the method: as §1
LS180 [7] = assay: Induction of P-glycoprotein in human LS180 cells assessed as accumulation of intracellular rhodamine-123 at 62.5 nM after 48 hrs by fluorescence assay relative to control; format: cell-based; summary of the method: as §1
LS180 [8] = assay: Induction of P-glycoprotein in human LS180 cells assessed as accumulation of intracellular rhodamine-123 at 250 nM after 48 hrs by fluorescence assay relative to control; format: cell-based; summary of the method: as §1
[9] = Thermodynamic aqueous solubility of the compound in water; format: physicochemical; details: read-out: Therm_solubility
LS180 [10] = assay: Induction of P-glycoprotein expression in human LS180 cells at 1 uM by Western blot analysis relative to control; format: cell-based
[11] = Thermodynamic aqueous solubility of the compound in stimulated intestinal fluid; format: ADME; details: simulated intestinal fluid; read-out: Therm_solubility
[12] = Thermodynamic aqueous solubility of the compound in phosphate buffer saline; format: physicochemical; details: read-out: Therm_solubility
[13] = Cytotoxicity against HGF cells assessed as cell viability after 48 hrs by MTT assay; format: cell-based; details: Homo sapiens
Summary of the method: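 Normal human gingival fibroblasts grown in MEM with 1% non-essential amino acids, 10% FCS, penicillin G and streptomycin at 37 °C, 5% CO2. Seeded at 1 × 10⁴ cells/well for 24 h, then compound-treated. MTT added 4 h before the end, formazan dissolved in DMSO, absorbance read at 570 nm. Viability expressed relative to untreated control set as 100%.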

LS180 [14] = assay: Induction of P-glycoprotein in human LS180 cells assessed as accumulation of intracellular rhodamine-123 at 10 uM after 48 hrs by fluorescence assay relative to control; format: cell-based; summary of the method: as §1

SMILES | viability at 48 h, 10 µM [1] | Activity (LS180 [2]) | Activity (LS180 [3]) | further results
O=C(c1ccc(Cl)cc1Cl)c1nccc2c1[nH]c1ccccc12 | 98.8% | 97.3% |  | 
O=C1c2ccc(Cl)cc2-[n+]2ccc3c([nH]c4ccccc43)c21 | 66.2% | 57.1% |  | 
O=C(c1cnccn1)N1CCc2c([nH]c3ccccc23)C1 |  |  | inactive | 
O=C(c1c(F)cccc1Cl)c1nccc2c1[nH]c1ccccc12 | 60.1% | 89.6% |  | 
O=C(c1ccc(Br)o1)N1CCc2c([nH]c3ccccc23)C1 |  |  | inactive | 
O=C(c1ccc(-c2cc(C(F)(F)F)ccc2Cl)o1)N1CCc2c([nH]c3ccccc23)C1 |  |  | inactive | 
c1ccc2c3c([nH]c2c1)CN(Cc1ccncc1)CC3 |  |  | inactive | 
O=C1c2ccc(Cl)c(Cl)c2-[n+]2ccc3c([nH]c4ccccc43)c21 | 57.4% | 57.8% |  | 
O=C(c1cc2ccccc2o1)N1CCc2c([nH]c3ccccc23)C1 |  |  | inactive | 
O=C(c1cc(Cl)ccc1Cl)c1nccc2c1[nH]c1ccccc12 | 69.6% | 103% |  | 
O=C1NCCN1C(=O)N1CCc2c([nH]c3ccccc23)C1 |  |  | inactive | 
Clc1ccc(CN2CCc3c([nH]c4ccccc34)C2)s1 |  |  | inactive | 
O=C(c1c[nH]c2ccccc12)N1CCc2c([nH]c3ccccc23)C1 |  |  | inactive | 
C[n+]1ccc2c([nH]c3ccccc32)c1C(=O)c1ccc(C(F)(F)F)cc1 | 75.7% | 78.5% |  | 
c1ccc2cc(CN3CCc4c([nH]c5ccccc45)C3)ccc2c1 |  |  | inactive | 
Cc1noc(C)c1CN1CCc2c([nH]c3ccccc23)C1 |  |  | inactive | 
Cc1ccsc1C(=O)N1CCc2c([nH]c3ccccc23)C1 |  |  | inactive | 
O=C(c1ccc(-c2ccccc2)cc1)N1CCc2c([nH]c3ccccc23)C1 |  |  | inactive | 
C[n+]1ccc2c([nH]c3ccccc32)c1C(=O)c1ccccc1Br.[I-] | 69.1% | 70.1% |  | Activity (LS180 [4]): 33.6%; solubility thermodynamic [5]: 800 µg/mL; Activity (LS180 [6]): 41.8%; Activity (LS180 [7]): 80%; Activity (LS180 [8]): 42.3%; solubility thermodynamic [9]: 800 µg/mL; fold change (FC) (LS180 [10]): 8; solubility thermodynamic [11]: 800 µg/mL; solubility thermodynamic [12]: 800 µg/mL
O=C(c1cc(F)c(F)cc1Cl)c1nccc2c1[nH]c1ccccc12 | 81.9% | 112% |  | 
O=C(c1ccccc1Br)c1nccc2c1[nH]c1ccccc12 | 80.3% | 105% |  | 
C[n+]1ccc2c([nH]c3ccccc32)c1C(=O)c1ccccc1F | 69.8% | 79% |  | 
O=C(c1ccc2ccccc2n1)N1CCc2c([nH]c3ccccc23)C1 |  |  | inactive | 
O=C(c1ccccc1Cl)c1nccc2c1[nH]c1ccccc12 | 89.4% | 105% |  | 
CN1CCN(C(=O)N2CCc3c([nH]c4ccccc34)C2)CC1 |  |  | inactive | 

SMILES | viability at 48 h, 10 µM [1] | Activity (LS180 [2]) | Activity (LS180 [3]) | further results
O=C1c2cc(F)c(Cl)cc2-[n+]2ccc3c([nH]c4ccccc43)c21 | 36.8% | 55.5% |  | 
C[n+]1ccc2c([nH]c3ccccc32)c1C(=O)c1ccccc1 | 77.5% | 75.2% |  | 
O=C(c1ccccc1F)c1nccc2c1[nH]c1ccccc12 | 98.4% | 101% |  | 
O=C(c1ccccc1)c1nccc2c1[nH]c1ccccc12 | 67.5% | 94.6% |  | 
O=C1c2cc(F)c(F)cc2-[n+]2ccc3c([nH]c4ccccc43)c21.[Cl-] | 63.5% | 49.6% |  | Activity (LS180 [4]): 30.6%; solubility thermodynamic [5]: 80 µg/mL; Activity (LS180 [6]): 33.8%; Activity (LS180 [7]): 35.5%; Activity (LS180 [8]): 35.3%; solubility thermodynamic [9]: > 1500 µg/mL; fold change (FC) (LS180 [10]): 4; solubility thermodynamic [11]: < 5 µg/mL; solubility thermodynamic [12]: 80 µg/mL
C[n+]1ccc2c([nH]c3ccccc32)c1C(=O)c1c[nH]c2ccccc12 | 69.1% | 77.6% |  | 
O=C1c2cc(Cl)ccc2-[n+]2ccc3c([nH]c4ccccc43)c21 | 67.9% | 58.7% |  | 
O=[N+]([O-])c1ccc(CN2CCc3c([nH]c4ccccc34)C2)o1 |  |  | inactive | 
c1ccc2[nH]c(CN3CCc4c([nH]c5ccccc45)C3)nc2c1 |  |  | inactive | 
Cc1ncsc1C(=O)N1CCc2c([nH]c3ccccc23)C1 |  |  | inactive | 
O=C(c1cc(F)c(Cl)cc1Cl)c1nccc2c1[nH]c1ccccc12 | 92.4% | 106% |  | 
O=C(c1ccc(Cl)c(Cl)c1Cl)c1nccc2c1[nH]c1ccccc12 | 84.9% | 104% |  | 
c1ccc2c(CN3CCc4c([nH]c5ccccc45)C3)c3ccccc3cc2c1 |  |  | inactive | 
O=C(c1ccc(C(F)(F)F)cc1)c1nccc2c1[nH]c1ccccc12 | 106% | 107% |  | 
O=C(N1CCOCC1)N1CCc2c([nH]c3ccccc23)C1 |  |  | inactive | 
COc1ccc(C(=O)c2nccc3c2[nH]c2ccccc23)c(OC)c1 | 82.2% | 108% |  | 
O=C1c2ccccc2-[n+]2ccc3c([nH]c4ccccc43)c21.[Cl-] [FASCAPLYSIN CHLORIDE] | 57.5% | 57.6% |  | Activity (LS180 [4]): 34.5%; solubility thermodynamic [5]: > 1500 µg/mL; IC50 [13]: 4 µM; Activity (LS180 [6]): 39.3%; Activity (LS180 [7]): 42.9%; Activity (LS180 [8]): 43.7%; solubility thermodynamic [9]: > 1500 µg/mL; solubility thermodynamic [11]: > 1500 µg/mL; solubility thermodynamic [12]: > 1500 µg/mL
O=C(c1ccc(-c2cccc([N+](=O)[O-])c2)o1)N1CCc2c([nH]c3ccccc23)C1 |  |  | inactive | 
CO[C@H]1/C=C/O[C@@]2(C)Oc3c(C)c(O)c4c(O)c(c(/C=N/N5CCN(C)CC5)c(O)c4c3C2=O)NC(=O)/C(C)=C\C=C\[C@H](C)[C@H](O)[C@@H](C)[C@@H](O)[C@@H](C)[C@H](OC(C)=O)[C@@H]1C |  |  |  | Activity (LS180 [14]): 67.1%
C[n+]1ccc2c([nH]c3ccccc32)c1C(=O)c1ccccc1Cl | 69.7% | 71.4% |  | 
O=C(c1ccc([N+](=O)[O-])s1)N1CCc2c([nH]c3ccccc23)C1 |  |  | inactive | 
c1ccc2nc(CN3CCc4c([nH]c5ccccc45)C3)ccc2c1 |  |  | inactive | 
O=C1c2c(Cl)cccc2-[n+]2ccc3c([nH]c4ccccc43)c21 | 63.4% | 59.2% |  | 
O=C(c1c[nH]c2ccccc12)c1nccc2c1[nH]c1ccccc12 | 78.7% | 99.4% |  | 
